We go through 10 compounds from ChEMBL document CHEMBL1131197, “5'-substituted adenosine analogs as new high-affinity partial agonists for the adenosine A1 receptor” (J Med Chem, 1998).

A word on the EC50: it is the concentration needed to bring the measured effect to its halfway point. Low readings indicate higher potency in that assay, high ones lower potency in that assay. One may read the Ki as a dissociation constant, usually derived from enzyme kinetics or from competition with a known ligand.

Assay [1] has as its target T1, Adenosine receptor A1 (Rattus norvegicus) (UniProt P25099).
T1 sequence (whole entry): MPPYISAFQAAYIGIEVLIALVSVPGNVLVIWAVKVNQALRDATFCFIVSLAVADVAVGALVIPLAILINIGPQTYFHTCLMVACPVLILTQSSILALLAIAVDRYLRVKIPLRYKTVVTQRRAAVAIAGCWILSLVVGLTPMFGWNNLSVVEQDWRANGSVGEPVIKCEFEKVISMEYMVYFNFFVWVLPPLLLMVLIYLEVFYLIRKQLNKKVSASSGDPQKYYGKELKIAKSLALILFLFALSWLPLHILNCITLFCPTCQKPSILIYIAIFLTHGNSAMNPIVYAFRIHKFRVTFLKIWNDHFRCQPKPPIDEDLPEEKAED
The assay can be described thus: Intrinsic activity for maximum stimulation of [35S]GTP-gamma-S, binding to adenosine A1 receptor in rat brain membranes. The format is functional, cell membranes. The method in brief:
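Rat brain membranes incubated with the agonist and [35S]GTPγS; nonspecific binding defined with 10 μM unlabelled GTPγS. Read-out is the maximal level of G protein activation by [35S]GTPγS binding, given ± SEM, with EC50 derived from the stimulation curves; n = 3-9.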
On the technique in general: GTPγS resists hydrolysis and so accumulates on activated G proteins.

Assay [2] deals with T2, Adenosine receptor A1 (Rattus norvegicus, UniProt P25099).
T2 sequence (P25099 whole entry): T1 sequence (whole entry)
Kind of assay: Effective concentration for [35S]GTP-gamma-S, binding to adenosine A1 receptor in rat brain membranes. The assay is classed as functional, cell membranes. The method in brief:
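Stimulation of [35S]GTPγS binding in rat brain membranes (same preparation as binding); nonspecific binding defined with 10 µM unlabeled GTPγS.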

For assay [3], the target named is T2, Adenosine receptor A1. Kind of assay: Binding affinity against adenosine A1 receptor using [3H]DPCPX in rat cortical membranes in the absence of GTP. The format is cell membranes. Put shortly: (§1)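 Rat cortical membranes, pre-incubated with 2 units/mL ADA at 37 °C before storage; protein by BCA. Nonspecific binding defined with 10 µM R-PIA. Line 1 run without GTP, line 2 with 1 mM GTP. Ki values are means of three independent experiments in duplicate unless otherwise noted.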

Assay [4] concerns the target Adenosine receptor A2a (Rattus norvegicus, UniProt P30543). Kind of assay: Binding affinity against Adenosine A2A receptor using [3H]-CGS- 21680 as the radioligand in rat striatal membranes. The format is cell membranes, Striatum, Membrane.
Assay [5] has as its target T2, Adenosine receptor A1. Kind of assay: Binding affinity against adenosine A1 receptor using [3H]DPCPX in rat cortical membranes in the presence of GTP. The assay is classed as cell membranes. Put shortly: as §1

Sequence of Adenosine receptor A2a (P30543 whole entry): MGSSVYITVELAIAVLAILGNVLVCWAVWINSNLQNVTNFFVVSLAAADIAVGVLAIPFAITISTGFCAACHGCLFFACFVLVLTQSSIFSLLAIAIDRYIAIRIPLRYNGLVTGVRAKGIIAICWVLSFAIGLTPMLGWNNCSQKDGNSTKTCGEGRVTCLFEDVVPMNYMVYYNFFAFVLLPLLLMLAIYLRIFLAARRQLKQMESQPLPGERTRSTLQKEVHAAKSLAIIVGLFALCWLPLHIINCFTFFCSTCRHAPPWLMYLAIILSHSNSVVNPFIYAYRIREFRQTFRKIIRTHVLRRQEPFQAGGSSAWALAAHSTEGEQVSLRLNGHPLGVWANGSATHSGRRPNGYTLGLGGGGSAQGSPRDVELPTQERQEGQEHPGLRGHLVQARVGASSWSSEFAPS

With `CC(C)CSC[C@H]1O[C@@H](n2cnc3c(NC4CCCC4)ncnc32)[C@H](O)[C@@H]1O`, the Activity in assay [1] amounted to 85.3%. The compound further showed an EC50 in assay [2] of 189 nM. In addition, the Ki in assay [3] was 41 nM; in assay [4], 10300 nM; in assay [5], 149 nM.
`CCCSC[C@H]1O[C@@H](n2cnc3c(NC4CCCC4)ncnc32)[C@H](O)[C@@H]1O` returned an Activity in assay [1] of 84.1%. Further, the concentration giving a half-maximal response (EC50) in assay [2] amounted to 384 nM. Further, the Ki in assay [3] amounted to 76 nM; in assay [4], 18800 nM; in assay [5], 222 nM.
Take `CCNC[C@H]1O[C@@H](n2cnc3c(NC4CCCC4)ncnc32)[C@H](O)[C@@H]1O`: the Ki in assay [3] was determined as 2410 nM; in assay [4], 42500 nM; in assay [5], 8560 nM.
In assay [1], `CNC[C@H]1O[C@@H](n2cnc3c(NC4CCCC4)ncnc32)[C@H](O)[C@@H]1O` returned an Activity of 96.4%. This compound also returned an EC50 in assay [2] of 1330 nM. Besides, the inhibition constant Ki in assay [3] turned out to be 440 nM; in assay [4], 45500 nM; in assay [5] it was 2600 nM.
In turn, `O[C@@H]1[C@H](O)[C@@H](CCl)O[C@H]1n1cnc2c(NC3CCCC3)ncnc21` returned an Activity in assay [1] of 88%. The compound also registered an EC50 in assay [2] of 26 nM. The inhibition constant Ki came out at 9.5 nM in assay [3], 8750 nM in assay [4] and 61.5 nM in assay [5].
In assay [1], `C[Se]C[C@H]1O[C@@H](n2cnc3c(NC4CCCC4)ncnc32)[C@H](O)[C@@H]1O` had an Activity of 50.3%. This compound also yielded an EC50 in assay [2] of 225 nM. Also, the results for the Ki in assay [3], in assay [4] and in assay [5] were 76 nM, 11300 nM and 166 nM, respectively.
On to `CCSC[C@H]1O[C@@H](n2cnc3c(NC4CCCC4)ncnc32)[C@H](O)[C@@H]1O`, for which, in assay [1], the Activity turned out to be 65.6%. For the same compound, in assay [2], the response was half-maximal at 127 nM (EC50). For the same compound, the Ki in assay [3] was determined as 45 nM; in assay [4] it was 19000 nM; in assay [5], 130 nM.
For `CSC[C@H]1O[C@@H](n2cnc3c(NC4CCCC4)ncnc32)[C@H](O)[C@@H]1O`, the Activity in assay [1] came to 40.2%. The same compound displayed a half-maximal effective concentration (EC50) in assay [2] of 99 nM. The Ki in assay [3] was found to be 59 nM; in assay [4], 13500 nM; in assay [5], 199 nM.
In turn, `CCCNC[C@H]1O[C@@H](n2cnc3c(NC4CCCC4)ncnc32)[C@H](O)[C@@H]1O` came in with an Activity in assay [1] of 73%. Besides, the EC50 in assay [2] turned out to be 13900 nM. The Ki worked out at 4640 nM in assay [3], 14500 nM in assay [4] and 14300 nM in assay [5].
Take `OC[C@H]1O[C@@H](n2cnc3c(NC4CCCC4)ncnc32)[C@H](O)[C@@H]1O`: the Activity in assay [1] is 100%.
